Reference: ChEMBL document CHEMBL2375307, “Synthesis and identification of β-aryloxyquinoline based diversely fluorine substituted N-aryl quinolone derivatives as a new class of antimicrobial, antituberculosis and antioxidant agents” (Eur J Med Chem, 2013)
Values after ≈ are worked out from the molar mass of the structure shown.

How the values were obtained:
Streptococcus pneumoniae = assay: Antibacterial activity against Streptococcus pneumoniae MTCC 1936 assessed as growth inhibition after overnight incubation by NCCLS broth microdilution method; assay type: functional
In short: (§1)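 Broth microdilution per NCCLS in Mueller Hinton broth, compounds diluted in DMSO. Primary screen at 500, 250 and 200 µg/mL; actives retested at 100, 62.5, 50, 25 and 12.5 µg/mL. Tubes incubated overnight at 37 °C. […] Non-growing tubes subcultured overnight at 37 °C to judge bacteriostatic versus bactericidal action.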

Bacillus subtilis = assay: Antibacterial activity against Bacillus subtilis MTCC 441 assessed as growth inhibition after overnight incubation by NCCLS broth microdilution method; assay type: functional; in short: as §1
Clostridium tetani = assay: Antibacterial activity against Clostridium tetani MTCC 449 assessed as growth inhibition after overnight incubation by NCCLS broth microdilution method; assay type: functional
Vibrio cholerae = assay: Antibacterial activity against Vibrio cholerae MTCC 3906 assessed as growth inhibition after overnight incubation by NCCLS broth microdilution method; assay type: functional
Aspergillus fumigatus = assay: Antifungal activity against Aspergillus fumigatus MTCC 3008 assessed as growth inhibition after overnight incubation by NCCLS broth microdilution method; assay type: functional; in short: as §1
[1] = Antioxidant activity of the compound assessed as ascorbic acid equivalent of ferric tripyridyl triazine reducing activity at 200 ug/mL after 15 mins by FRAP assay; assay type: functional
In short: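 FRAP, modified Benzie and Strain method. Fe(III)-TPTZ reagent made with TPTZ in 40 mM HCl, FeCl3 solution and acetate buffer pH 3.6. 200 µL sample solution mixed with 3 mL reagent and held 15 min at 37 °C. Fe(II)-TPTZ read at 593 nm against an ascorbic acid standard, expressed as ascorbic acid equivalents (mmol/100 g compound).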

Candida albicans = assay: Antifungal activity against Candida albicans MTCC 227 assessed as growth inhibition after overnight incubation by NCCLS broth microdilution method; assay type: functional; in short: as §1
Escherichia coli = assay: Antibacterial activity against Escherichia coli MTCC 443 assessed as growth inhibition after overnight incubation by NCCLS broth microdilution method; assay type: functional; in short: as §1
[2] = system: Mycobacterium tuberculosis; assay: Antitubercular activity against Mycobacterium tuberculosis H37Rv assessed as growth inhibition at 250 ug/mL after 12 to 28 days by Lowenstein-Jensen method relative to control; assay type: functional; conditions: read-out: GI
In short: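 Modified Lowenstein-Jensen method. Compound at 250 in DMSO added to liquid L-J medium, then sterilized by inspissation and incubated 24 h at 37 °C. Streaked with H37Rv harvested in 0.85% saline (5 × 10⁴ bacilli/tube) and incubated at 37 °C. Colonies read at 12, 22 and 28 days versus drug-free control; no colonies or <20 colonies scored as inhibition.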

Salmonella typhi = assay: Antibacterial activity against Salmonella typhi MTCC 98 assessed as growth inhibition after overnight incubation by NCCLS broth microdilution method; assay type: functional, Salmonella enterica subsp. enterica serovar Typhi; conditions: Salmonella enterica

Compound | MIC (Streptococcus pneumoniae) [µg/mL] | MIC (Bacillus subtilis) [µg/mL] | MIC (Clostridium tetani) [µg/mL] | MIC (Vibrio cholerae) [µg/mL] | MIC (Aspergillus fumigatus) [µg/mL] | Activity [1] [equiv] | MIC (Candida albicans) [µg/mL] | MIC (Escherichia coli) [µg/mL] | inhibition of growth at 250 µg/mL [2] [%] | MIC (Salmonella typhi) [µg/mL]
CC1(C)CC(=O)C2=C(C1)N(c1cc(F)ccc1F)C(N)=C(C#N)C2c1cc2cc(Cl)ccc2nc1Oc1ccc(C#N)cc1 (stereo not given) | 250 (≈ 411 µM) | 100 (≈ 164 µM) | 125 (≈ 206 µM) | 250 (≈ 411 µM) | > 1000 | 2.17 | 1000 (≈ 1640 µM) | 250 (≈ 411 µM) | 87 | 125 (≈ 206 µM)
CC1(C)CC(=O)C2=C(C1)N(c1cc(F)ccc1F)C(N)=C(C#N)C2c1cc2ccccc2nc1Oc1ccc(C#N)cc1 (stereo not given) | 100 (≈ 174 µM) | 250 (≈ 436 µM) | 200 (≈ 349 µM) | 250 (≈ 436 µM) | 1000 (≈ 1740 µM) | 84.4 | 500 (≈ 872 µM) | 250 (≈ 436 µM) | 21 | 250 (≈ 436 µM)
CC1(C)CC(=O)C2=C(C1)N(c1cccc(C(F)(F)F)c1)C(N)=C(C#N)C2c1cc2ccccc2nc1Oc1ccc(C#N)cc1 (stereo not given) | 200 (≈ 330 µM) | 250 (≈ 413 µM) | 200 (≈ 330 µM) | 200 (≈ 330 µM) | 1000 (≈ 1650 µM) | 20.2 | 1000 (≈ 1650 µM) | 250 (≈ 413 µM) | 45 | 200 (≈ 330 µM)
N#Cc1ccc(Oc2nc3ccc(Cl)cc3cc2C=O)cc1 | 125 (≈ 405 µM) | 125 (≈ 405 µM) | 125 (≈ 405 µM) | 200 (≈ 648 µM) | 250 (≈ 810 µM) | 34.9 | > 1000 | 250 (≈ 810 µM) | 61 | 200 (≈ 648 µM)
COC1=CC(=O)C[C@@H](C)[C@]12Oc1c(Cl)c(OC)cc(OC)c1C2=O [GRISEOFULVIN] | – | – | – | – | 100 (≈ 283 µM) | – | 500 (≈ 1420 µM) | – | – | –
N#CC1=C(N)N(c2cc(F)ccc2F)C2=C(C(=O)CCC2)C1c1cc2cc(Cl)ccc2nc1Oc1ccc(C#N)cc1 (stereo not given) | 100 (≈ 172 µM) | 200 (≈ 345 µM) | 100 (≈ 172 µM) | 100 (≈ 172 µM) | 1000 (≈ 1720 µM) | 100 | 250 (≈ 431 µM) | 100 (≈ 172 µM) | 84 | 62.5 (≈ 108 µM)
Cc1ccc2nc(Oc3ccc(C#N)cc3)c(C3C(C#N)=C(N)N(c4ccc(F)c(F)c4)C4=C3C(=O)CC(C)(C)C4)cc2c1 (stereo not given) | 200 (≈ 340 µM) | 250 (≈ 425 µM) | 250 (≈ 425 µM) | 250 (≈ 425 µM) | 1000 (≈ 1700 µM) | 122 | > 1000 | 200 (≈ 340 µM) | 32 | 250 (≈ 425 µM)
COc1ccc2nc(Oc3ccc(C#N)cc3)c(C3C(C#N)=C(N)N(c4cccc(C(F)(F)F)c4)C4=C3C(=O)CCC4)cc2c1 (stereo not given) | 125 (≈ 206 µM) | 200 (≈ 329 µM) | 500 (≈ 823 µM) | 100 (≈ 165 µM) | 1000 (≈ 1650 µM) | 260 | 500 (≈ 823 µM) | 200 (≈ 329 µM) | 23 | 125 (≈ 206 µM)
Cc1ccc2nc(Oc3ccc(C#N)cc3)c(C3C(C#N)=C(N)N(c4cccc(C(F)(F)F)c4)C4=C3C(=O)CCC4)cc2c1 (stereo not given) | 250 (≈ 423 µM) | 200 (≈ 338 µM) | 125 (≈ 211 µM) | 100 (≈ 169 µM) | > 1000 | 253 | 250 (≈ 423 µM) | 250 (≈ 423 µM) | 38 | 250 (≈ 423 µM)
COc1ccc2nc(Oc3ccc(C#N)cc3)c(C3C(C#N)=C(N)N(c4cc(F)ccc4F)C4=C3C(=O)CCC4)cc2c1 (stereo not given) | 125 (≈ 217 µM) | 200 (≈ 347 µM) | 125 (≈ 217 µM) | 250 (≈ 434 µM) | 1000 (≈ 1740 µM) | 278 | 1000 (≈ 1740 µM) | 250 (≈ 434 µM) | 35 | 100 (≈ 174 µM)
Cc1ccc2nc(Oc3ccc(C#N)cc3)c(C3C(C#N)=C(N)N(c4ccc(F)c(F)c4)C4=C3C(=O)CCC4)cc2c1 (stereo not given) | 250 (≈ 447 µM) | 200 (≈ 357 µM) | 100 (≈ 179 µM) | 200 (≈ 357 µM) | 500 (≈ 894 µM) | 243 | 250 (≈ 447 µM) | 200 (≈ 357 µM) | 27 | 250 (≈ 447 µM)
CC1(C)S[C@@H]2[C@H](NC(=O)[C@H](N)c3ccccc3)C(=O)N2[C@H]1C(=O)O [AMPICILLIN] | 100 (≈ 286 µM) | 250 (≈ 715 µM) | 250 (≈ 715 µM) | 100 (≈ 286 µM) | – | – | – | 100 (≈ 286 µM) | – | 100 (≈ 286 µM)
NYSTATIN | – | – | – | – | 100 | – | 100 | – | – | –
